Experiment [1] deals with Mycobacterium tuberculosis. The experiment in a line: Antitubercular activity against auto-luminescent Mycobacterium tuberculosis H37Ra measured for 5 days by luminescence assay. The class given is functional. The following applies: 120 h. The gist of the method:
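Unmarked autoluminescent H37Ra homogenised with glass beads, grown in 7H9 with 0.05% Tween 80 and 10% OADC to OD600 0.3–0.5. At 2 million RLU, diluted to 2000–4000 RLU in Tween-free 7H9. Compounds tested in 3-fold steps from […] μg mL⁻¹, with DMSO and rifampicin (10, 1, 0.1 μg mL⁻¹) controls. RLU read daily for 5 days. MIClux is the lowest concentration giving RLUdrug/RLUDMSO below 10%.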

The next experiment relates to MDCK. The experiment in a line: Cytotoxicity against MDCK cells assessed as reduction in cell viability after 72 hrs by CCK-8 assay. It is filed as cell-based. Particulars: Canis lupus familiaris. For orientation: Tetrazolium dyes change colour on reduction, which living cells bring about.
The test system of experiment [2] is Mycobacterium tuberculosis. Put plainly: Antitubercular activity against Mycobacterium tuberculosis H37Ra measured for 5 days by resazurin dye-based assay. The class given is functional. Particulars: 120 h. A general note: Alamar Blue is a resazurin reagent that responds to reducing activity.

Each structure is given as a SMILES string. Converted amounts (≈) assume the structure as drawn.

The term MIC90 denotes an inhibitory concentration at the 90% level, which refers to growth in some studies and to a panel of isolates in others. A higher MIC90 goes with lower susceptibility. Broadly, the IC50 is the concentration that gives 50% inhibition. In turn, `NC(=S)N/N=C(/C=C/c1ccccc1)c1nc2ccccc2[nH]1` yielded an MIC90 in experiment [1] of 5 µg/mL (≈ 15.6 µM). Also, the IC50 with MDCK was found to be 3.4 µg/mL (≈ 10.6 µM).
The compound `Cc1csc(N/N=C(/C=C/c2cc(F)cc(F)c2)c2nc3ccccc3[nH]2)n1` showed an MIC90 in experiment [1] of 10 µg/mL (≈ 25.3 µM).
The same measure, in the same setting: under `COc1cccc(/C=C/C(=N/Nc2nc(C)cs2)c2nc3ccccc3[nH]2)c1OC` stands 10 µg/mL (≈ 23.8 µM); under `COc1cc(OC)c(/C=C/C(=N/Nc2nc(C)cs2)c2nc3ccccc3[nH]2)c(OC)c1`, over 50 µg/mL.
In the case of `Cc1cc(/C=C/C(=N/NC(N)=S)c2nc3ccccc3[nH]2)ccc1F`, in experiment [1], the MIC90 was 4 µg/mL (≈ 11.3 µM). The half-maximal inhibitory concentration (IC50) in the experiment on MDCK was determined as 1.6 µg/mL (≈ 4.53 µM).
Regarding `Cc1csc(N/N=C(/C=C/c2ccc[nH]2)c2nc3ccccc3[nH]2)n1`, the MIC90 in experiment [1] was determined as 100 µg/mL (≈ 287 µM).
In experiment [1], `Cc1ccc(/C=C/C(=N/NC(N)=S)c2nc3ccccc3[nH]2)cc1` yielded an MIC90 of 5 µg/mL (≈ 14.9 µM). In addition, the IC50 in the experiment on MDCK came to 3.7 µg/mL (≈ 11 µM).
`NC(=S)N/N=C(/C=C/c1cc(F)cc(F)c1)c1nc2ccccc2[nH]1`: in experiment [1], the MIC90 was found to be 5 µg/mL (≈ 14 µM). The IC50 in the experiment with MDCK is 1.6 µg/mL (≈ 4.48 µM).
Regarding `Cc1csc(N/N=C(/C=C/c2ccc(F)c(C)c2)c2nc3ccccc3[nH]2)n1`, the MIC90 in experiment [1] amounted to 10 µg/mL (≈ 25.5 µM).
In experiment [1], `CCN(CC)c1ccc(/C=C/C(=N/Nc2nc(C)cs2)c2nc3ccccc3[nH]2)cc1` yielded an MIC90 of 2.5 µg/mL (≈ 5.81 µM). Also, in the experiment with MDCK, the IC50 was over 30 µg/mL.
In the case of `NC(=S)N/N=C(/C=C/c1ccc[nH]1)c1nc2ccccc2[nH]1`, the MIC90 in experiment [1] is 100 µg/mL (≈ 322 µM).
`COc1cccc(/C=C/C(=N/NC(N)=S)c2nc3ccccc3[nH]2)c1OC` returned an MIC90 in experiment [1] of 5 µg/mL (≈ 13.1 µM). Further, in the experiment with MDCK, the IC50 worked out at 3.9 µg/mL (≈ 10.2 µM).
For the compound `Cc1ccc(/C=C/C(=N/Nc2nc(C)cs2)c2nc3ccccc3[nH]2)cc1`, the MIC90 in experiment [1] is 10 µg/mL (≈ 26.8 µM).
What is called MIC is the least concentration at which growth counts as inhibited. A higher MIC goes with a need for much substance. In experiment [2], `CCNC(=O)Nc1nc2cc(-c3cccnc3)cc(-c3ccccn3)c2[nH]1` displayed a minimum inhibitory concentration (MIC) of 0.001 µg/mL (≈ 0.00279 µM).
As for `Cc1csc(N/N=C(/C=C/c2cccc3[nH]ccc23)c2nc3ccccc3[nH]2)n1`, the MIC90 in experiment [1] worked out at 10 µg/mL (≈ 25.1 µM).
For the compound `COc1ccc(/C=C/C(=N/NC(N)=S)c2nc3ccccc3[nH]2)cc1`, in experiment [1], the MIC90 was found to be 10 µg/mL (≈ 28.5 µM).
In turn, `Cc1csc(N/N=C(/C=C/c2ccc(Cl)c(F)c2)c2nc3ccccc3[nH]2)n1` came in with an MIC90 in experiment [1] of 10 µg/mL (≈ 24.3 µM).
Compound `NC(=S)N/N=C(/C=C/c1cccc2[nH]ccc12)c1nc2ccccc2[nH]1` gave an MIC90 in experiment [1] of 5 µg/mL (≈ 13.9 µM). Moreover, the IC50 in the experiment with MDCK came to 0.91 µg/mL (≈ 2.52 µM).
In experiment [1], `Cc1csc(N/N=C(/C=C/c2ccc(Br)cc2)c2nc3ccccc3[nH]2)n1` yielded an MIC90 of 10 µg/mL (≈ 22.8 µM).
For `NC(=S)N/N=C(/C=C/c1ccc(Cl)c(F)c1)c1nc2ccccc2[nH]1`, the MIC90 in experiment [1] is 5 µg/mL (≈ 13.4 µM). Besides, the IC50 in the experiment with MDCK worked out at 1.5 µg/mL (≈ 4.01 µM).
As to `CCN(CC)c1ccc(/C=C/C(=N/NC(N)=S)c2nc3ccccc3[nH]2)cc1`, the MIC90 in experiment [1] was found to be 10 µg/mL (≈ 25.5 µM).
For `NC(=S)N/N=C(/C=C/c1ccc(Br)cc1)c1nc2ccccc2[nH]1`, in experiment [1], the MIC90 was determined as 4 µg/mL (≈ 9.99 µM). Further, the 50% inhibitory concentration (IC50) with MDCK was found to be 2.6 µg/mL (≈ 6.5 µM).
As to `Cc1csc(N/N=C(/C=C/c2ccc(F)cc2)c2nc3ccccc3[nH]2)n1`, the MIC90 in experiment [1] was determined as 5 µg/mL (≈ 13.2 µM).
In experiment [1], `NC(=S)N/N=C(/C=C/c1ccc(OC(F)(F)F)cc1)c1nc2ccccc2[nH]1` gave an MIC90 of 5 µg/mL (≈ 12.3 µM). Further, the IC50 in the experiment with MDCK is 0.34 µg/mL (≈ 0.839 µM).
In the case of `Cc1csc(N/N=C(/C=C/c2ccc(OC(F)(F)F)cc2)c2nc3ccccc3[nH]2)n1`, the MIC90 in experiment [1] was 10 µg/mL (≈ 22.6 µM).
In the case of `NC(=S)N/N=C(/C=C/c1ccc(F)cc1)c1nc2ccccc2[nH]1`, the MIC90 in experiment [1] is 2.5 µg/mL (≈ 7.37 µM). In the experiment with MDCK, the IC50 was found to be 1.6 µg/mL (≈ 4.71 µM).
Compound `COc1ccc(/C=C/C(=N/Nc2nc(C)cs2)c2nc3ccccc3[nH]2)cc1` gave an MIC90 in experiment [1] of 10 µg/mL (≈ 25.7 µM). Besides, the concentration for half-maximal inhibition (IC50) with MDCK stood at 1.9 µg/mL (≈ 4.88 µM).
For `COc1cc(OC)c(/C=C/C(=N/NC(N)=S)c2nc3ccccc3[nH]2)c(OC)c1`, the MIC90 in experiment [1] was over 50 µg/mL.
The same measure, in the same setting: the value for `CO[C@H]1/C=C/O[C@@]2(C)Oc3c(C)c(O)c4c(O)c(c(/C=N/N5CCN(C)CC5)c(O)c4c3C2=O)NC(=O)/C(C)=C\C=C\[C@H](C)[C@H](O)[C@@H](C)[C@@H](O)[C@@H](C)[C@H](OC(C)=O)[C@@H]1C` [RIFAMPIN] was 0.25 µg/mL (≈ 0.304 µM).
As for `Cc1csc(N/N=C(/C=C/c2ccccc2)c2nc3ccccc3[nH]2)n1`, the MIC90 in experiment [1] is 4 µg/mL (≈ 11.1 µM). In addition, the IC50 in the experiment on MDCK worked out at 2.9 µg/mL (≈ 8.07 µM).

The record behind these values is ChEMBL document CHEMBL4480361, “Design, synthesis, and in vitro biological evaluation of novel benzimidazole tethered allylidenehydrazinylmethylthiazole derivatives as potent inhibitors of Mycobacterium tuberculosis” (Medchemcomm, 2019).
